# Results: ChEMBL document CHEMBL1764980, “Synthesis and biological evaluation of orally active prodrugs of indomethacin” (J Med Chem, 2011)
# How the values were obtained:
# [1] = Metabolic stability in rat liver microsomes assessed as compound remaining at 5 mM after 30 mins by HPLC analysis; format: ADME, Microsome; details: read-out: Stability
# [2] = Chemical stability of the compound at 0.2 M phosphate buffer assessed as hydrolysis to parent compound at pH 7.4 after 4 hrs by HPLC analysis; format: physicochemical; details: pH 7.4, 4 h
# Outline: (§1)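 5 mg compound in 10 mL buffer, shaken at 400 rpm for 4 h at 40 °C. Then passed through a 0.20 μm membrane filter. Filtrate quantified by HPLC at 254 nm for both solubility and hydrolysis to parent. Detection limits estimated by HPLC.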
# [3] = Chemical stability of the compound at 0.1 M citric acid buffer assessed as hydrolysis to parent compound at pH 3 after 4 hrs by HPLC analysis; format: physicochemical; details: pH 3, 4 h; outline: as §1
# [4] = Aqueous solubility of the compound in 0.2 M hydrochloric acid buffer at pH 1 after 4 hrs by HPLC analysis; format: physicochemical; outline: as §1
# [5] = Partition coefficient, log P of the compound in n-octanol-phosphate buffer at pH 7.4 by HPLC analysis; format: physicochemical
# Outline: (§2)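 Shake-flask method at 25 °C. 1-octanol and aqueous buffer (0.2 M phosphate pH 7.4 or 0.1 M citric acid pH 3.0) pre-saturated with each other for 24 h. Compound shaken in 5 mL each phase for 60 min at 400 rpm, then centrifuged at 3500 rpm for 5 min. Both phases quantified by HPLC at 254 nm. log P = log(octanol/water concentration). Run in triplicate.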
# [6] = Aqueous solubility of the compound in 0.1 M phosphate buffer at pH 5.2 after 4 hrs by HPLC analysis; format: physicochemical; outline: as §1
# [7] = Chemical stability of the compound at 0.1 M boric acid buffer assessed as hydrolysis to parent compound at pH 9 after 4 hrs by HPLC analysis; format: physicochemical; details: pH 9, 4 h; outline: as §1
# Rattus norvegicus [8] = experiment: Antiinflammatory activity in Wistar rat assessed as inhibition of carrageenan-induced paw edema at 100 mg/kg, po administered 1 hr before carrageenan challenge measured after 3 hrs by plethysmograph relative to control; format: functional
# Outline: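 Male Wistar rats (150-200 g). Carrageenan 1% (0.1 mL) injected subplantar into left paw under light ether anaesthesia; test compound 100 mg/kg po given 1 h before. Paw volume read by plethysmograph 3 h after carrageenan. % inhibition = (carrageenan − test)/(carrageenan − normal) × 100. Groups: normal control, carrageenan, carrageenan plus treatment.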
# [9] = Chemical stability of the compound at 0.2 M hydrochloric acid buffer assessed as hydrolysis to parent compound at pH 1 after 4 hrs by HPLC analysis; format: physicochemical; details: pH 1, 4 h; outline: as §1
# [10] = Chemical stability of the compound at 0.1 M phosphate buffer assessed as hydrolysis to parent compound at pH 5.2 after 4 hrs by HPLC analysis; format: physicochemical; details: pH 5.2, 4 h; outline: as §1
# [11] = Aqueous solubility of the compound in 0.1 M boric acid buffer at pH 9 after 4 hrs by HPLC analysis; format: physicochemical; outline: as §1
# [12] = Metabolic stability in rat plasma assessed as compound remaining at 5 mM after 60 mins by HPLC analysis; format: ADME, cell-free; details: read-out: Stability
# [13] = Partition coefficient, log P of the compound in 1-octanol-citric acid buffer at pH 3 by HPLC analysis; format: physicochemical; outline: as §2
# Rattus norvegicus [14] = experiment: Gastrointestinal toxicity in Wistar rat assessed as appearance ulcer area of <1 mm diameter at 100 mg/kg, po administered as single dose after 6 hrs by Vernier caliper; format: organism-based; parameters: dose 100 mg/kg, route oral; details: in vivo
# Outline: (§3)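 Male Wistar rats (150-200 g), n = 6 per group, fasted 18 h with water available. Single oral dose of 100 mg/kg. Killed under ether 6 h after dosing; stomach opened along the greater curvature, washed and examined. Lesion lengths measured by Vernier caliper and graded I (<1 mm), II (1-3 mm) or III (>3 mm). UI = 1×(I) + 2×(II) + 3×(III), averaged over six animals.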
# [15] = Metabolic stability in rat liver microsomes assessed as compound remaining at 5 mM after 60 mins by HPLC analysis; format: ADME, Microsome; details: read-out: Stability
# [16] = Aqueous solubility of the compound in 0.1 M citric acid buffer at pH 3 after 4 hrs by HPLC analysis; format: physicochemical; outline: as §1
# Rattus norvegicus [17] = experiment: Gastrointestinal toxicity in Wistar rat assessed as ulcerogenic index at 100 mg/kg, po administered as single dose; format: organism-based; parameters: dose 100 mg/kg, route oral; details: in vivo; outline: as §3
# [18] = Aqueous solubility of the compound in 0.2 M phosphate buffer at pH 7.4 after 4 hrs by HPLC analysis; format: physicochemical; outline: as §1
# Rattus norvegicus [19] = experiment: Gastrointestinal toxicity in Wistar rat assessed as appearance ulcer area of 1 to 3 mm diameter at 100 mg/kg, po administered as single dose after 6 hrs by Vernier caliper; format: organism-based; parameters: dose 100 mg/kg, route oral; details: in vivo; outline: as §3
# Rattus norvegicus [20] = experiment: Gastrointestinal toxicity in Wistar rat assessed as appearance ulcer area of >3 mm diameter at 100 mg/kg, po administered as single dose after 6 hrs by Vernier caliper; format: organism-based; parameters: dose 100 mg/kg, route oral; details: in vivo; outline: as §3
remaining at 0.5 h [1] [%],Stability [2] [µg/mL],Stability [3] [µg/mL],solubility at 4 h [4] [µg/mL],logD [5],solubility at 4 h [6] [µg/mL],Stability [7] [µg/mL],Stability [9] [µg/mL],Stability [10] [µg/mL],solubility at 4 h [11] [µg/mL],remaining at 1 h [12] [%],logD [13],remaining at 1 h [15] [%],solubility at 4 h [16] [µg/mL],solubility at 4 h [18] [µg/mL],SMILES,inhibition in vivo at 100 mg/kg (Rattus norvegicus [8]) [%],Activity (Rattus norvegicus [14]) [%],UI (Rattus norvegicus [17]),Activity (Rattus norvegicus [19]) [%],Activity (Rattus norvegicus [20]) [%]
0,0.294,0.0075,< 0.084,4.7,< 0.084,2.187,0.021,0.1525,< 0.084,0,4.6,0,< 0.084,< 0.084,COc1ccc2c(c1)c(CC(=O)OCOC(=O)C(C)(C)C)c(C)n2C(=O)c1ccc(Cl)cc1,48.4,100,19,–,–
90.3,–,–,–,–,–,–,–,–,–,97.1,4.2,80.2,–,–,COc1ccc2c(c1)c(CC(=O)O)c(C)n2C(=O)c1ccc(Cl)cc1 [INDOMETHACIN],48.4,90.2,47,4.9,4.9

# Continued, compound first:
SMILES,remaining at 0.5 h [1] [%],Stability [2] [µg/mL],Stability [3] [µg/mL],solubility at 4 h [4] [µg/mL],logD [5],solubility at 4 h [6] [µg/mL],Stability [7] [µg/mL],Stability [9] [µg/mL],Stability [10] [µg/mL],solubility at 4 h [11] [µg/mL],remaining at 1 h [12] [%],logD [13],remaining at 1 h [15] [%],solubility at 4 h [16] [µg/mL],solubility at 4 h [18] [µg/mL],inhibition in vivo at 100 mg/kg (Rattus norvegicus [8]) [%],Activity (Rattus norvegicus [14]) [%],UI (Rattus norvegicus [17]),Activity (Rattus norvegicus [19]) [%],Activity (Rattus norvegicus [20]) [%]
COc1ccc2c(c1)c(CC(=O)OCOC(=O)OC(C)C)c(C)n2C(=O)c1ccc(Cl)cc1,–,0.01332,0.00539,< 0.119,5,< 0.119,0.2461,0.01,0.01379,< 0.119,–,5.1,–,< 0.119,< 0.119,45.2,86.3,62,5.9,7.8
COc1ccc2c(c1)c(CC(=O)OCCOC(C)=O)c(C)n2C(=O)c1ccc(Cl)cc1,1.14,0.0093,0.0092,< 0.111,3.5,< 0.111,0.369,0.0103,0.0197,< 0.111,0,4.2,0,< 0.111,< 0.111,44.4,–,0,–,–
COc1ccc2c(c1)c(CC(=O)OCc1oc(=O)oc1C)c(C)n2C(=O)c1ccc(Cl)cc1,–,0.0101,0.0134,< 0.0638,2.9,< 0.0638,0.5106,0.0191,0.0244,< 0.0638,–,4.5,–,< 0.0638,< 0.0638,12.1,–,0,–,–
